Sampled rows, rich in hits. Any-hit rate of the full collection: about 2.9%.
DENV2 CPE = inhibitors of DENV2 cytopathic effect. DENV2-infected cells, cytopathic effect rescue, plate reader. CPE inhibition, % at 9.99 µM. 350,000 tested, 1.7% active. AID 651640; in the data active means CPE inhibition above about 20%, passing the limit was not always enough; inconclusive means no clear call, values can overlap the other calls; tested in BHK-21 cells
SIRT5 inh = inhibitors of human sirtuin-5 desuccinylase | Q9NXA8 | Purified SirT5, succinyl-peptide AMC, trypsin-coupled fluorescence | inhibition, % at 15 µM | 330,000 tested, 1.1% active | AID 652115; in the data active means inhibition above about 15%; inconclusive means no clear call, values can overlap the other calls
Target sequence (Q9NXA8 whole entry, looked up): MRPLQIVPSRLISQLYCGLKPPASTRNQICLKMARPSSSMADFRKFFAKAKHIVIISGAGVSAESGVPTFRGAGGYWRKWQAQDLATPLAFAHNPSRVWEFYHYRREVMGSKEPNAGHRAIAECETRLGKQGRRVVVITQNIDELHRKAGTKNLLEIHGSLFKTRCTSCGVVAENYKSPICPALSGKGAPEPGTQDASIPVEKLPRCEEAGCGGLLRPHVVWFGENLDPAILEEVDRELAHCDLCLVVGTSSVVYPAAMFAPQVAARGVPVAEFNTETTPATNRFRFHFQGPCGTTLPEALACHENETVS
C2C12 statin = protects C2C12 myotubes from simvastatin toxicity; ATP luminescence, 48 h; scaled: DMSO 0, geranylgeraniol control 100; rescue of ATP level, % at 7.49 µM; 330,000 tested, 0.78% active; AID 602340;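 active means mean ATP rescue above about 67%, or every replicate alone reaching that limit, limit read from the data, passing the limit was not always enough; inconclusive means no clear call, values can overlap the other calls; inactive means mean under the limit and some replicate under it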;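 further: myotubes were challenged with 10 µM simvastatin during compound exposure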
S100A4 inh HTS = inhibitors of human S100A4 binding to myosin IIA peptide | P26447 | S100A4/TAMRA-MyoIIA peptide fluorescence polarization | inhibition, % at 10.7 µM | 360,000 tested, 0.14% active | AID 652163;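 active means mean inhibition of at least 70% across replicates, with every replicate also reaching that level; inconclusive means mean inhibition reaches 70% but some replicates fall short; inactive means mean inhibition below 70%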
Target sequence (P26447 whole entry, looked up): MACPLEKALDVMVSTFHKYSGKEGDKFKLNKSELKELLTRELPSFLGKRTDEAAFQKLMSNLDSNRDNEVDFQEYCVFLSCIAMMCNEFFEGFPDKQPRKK
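Material: human S100A4 monomer with TAMRA-labelled myosin IIA peptide; buffer or medium: HEPES pH 7.2 with CaCl2, KCl, NaCl, DTT, Triton; compound dosing: one concentration per compound; schedule: 5 min incubation before reading; benchmarks: neutral control DMSO, positive control TFP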
PGC1a acetyl inh = lowers PGC1a acetylation signal in U2OS cells. AlphaScreen anti-acetyl-lysine; with virally co-expressed GCN5 acetyltransferase. inhibition, % at 15.6 µM. 350,000 tested, 0.17% active. AID 651687;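 active means every replicate shows inhibition of at least 40%; inconclusive means mean inhibition at least 40% but some replicate below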
A number is an active result.

Cc1ccccc1C(=O)N1CCN(c2ccc([N+](=O)[O-])c(NCc3ccco3)c2)CC1 was read as C2C12 statin 129.5 and PGC1a acetyl inh inactive.
For CC(C)c1ccc(NC(=O)CSc2nc3ccsc3c(=O)n2Cc2ccc(C(=O)O)cc2)cc1 the results were DENV2 CPE inactive, SIRT5 inh inactive, C2C12 statin inactive, S100A4 inh HTS inactive and PGC1a acetyl inh 59.
`Cc1cc2nc(-c3ccccc3)c(CC3CCCCC3)n2c(C)c1Br` gave DENV2 CPE inactive, SIRT5 inh inactive and S100A4 inh HTS inactive.
Cc1ccc(OCC(=O)Nc2ccc(S(=O)(=O)Nc3cc(C)nc(C)n3)cc2)cc1 was read as DENV2 CPE inactive, SIRT5 inh inactive, C2C12 statin inactive, S100A4 inh HTS inactive and PGC1a acetyl inh inactive.
Screening CCN(CC(=O)Nc1c(F)cccc1F)C(=O)/C=C/c1ccc2c(c1)OCO2 returned DENV2 CPE 84, SIRT5 inh inactive, C2C12 statin inactive, S100A4 inh HTS inactive and PGC1a acetyl inh inactive.
`CC(C)CC#Cc1cnc2c(c1)C(=O)N([C@H](C)CO)C[C@@H](C)[C@H](CN(C)Cc1ccc(C(=O)O)cc1)O2` gave DENV2 CPE inactive, SIRT5 inh inactive, S100A4 inh HTS inactive and PGC1a acetyl inh inactive.
For CNC[C@H]1OCCCC[C@H](C)Oc2ccc(NC(=O)NC(C)C)cc2C(=O)N([C@H](C)CO)C[C@@H]1C the results were DENV2 CPE inactive, SIRT5 inh inactive, S100A4 inh HTS inactive and PGC1a acetyl inh inactive.
For COc1ccc(-c2cnc3c(c2)C(=O)N([C@@H](C)CO)C[C@@H](C)[C@@H](CN(C)C(=O)C2CCC2)O3)cc1 the results were DENV2 CPE inactive, SIRT5 inh inactive, C2C12 statin inactive, S100A4 inh HTS inactive and PGC1a acetyl inh inactive.
Screening C[C@@H]1CCCCO[C@@H](CN(C)C(=O)Nc2ccc(C(F)(F)F)cc2)[C@@H](C)CN([C@H](C)CO)C(=O)c2cc(NS(=O)(=O)c3ccc(F)cc3)ccc2O1 returned DENV2 CPE inactive, SIRT5 inh inactive, S100A4 inh HTS inactive and PGC1a acetyl inh inactive.
COc1ccc2c3c(n(C)c2c1)[C@@H](CO)N(S(C)(=O)=O)CC31CCN(C(=O)C2CC2)CC1 was read as DENV2 CPE inactive and S100A4 inh HTS inactive.
COc1ccc(S(=O)(=O)Nc2ccc3c(c2)C(=O)N([C@@H](C)CO)C[C@@H](C)[C@@H](CN(C)Cc2ccccc2)O3)cc1 was read as DENV2 CPE inactive, SIRT5 inh inactive, C2C12 statin inactive, S100A4 inh HTS inactive and PGC1a acetyl inh inactive.
CC(C)c1cn(CC[C@@H]2CC[C@H](NC(=O)C3CCOCC3)[C@@H](CO)O2)nn1 was read as DENV2 CPE 71.4, SIRT5 inh inactive, S100A4 inh HTS inactive and PGC1a acetyl inh inactive.
For Cc1ccc(S(=O)(=O)Nc2ccc3c(c2)C(=O)N([C@H](C)CO)C[C@@H](C)[C@H](CN(C)Cc2ccc(Cl)c(Cl)c2)OCCCC[C@H](C)O3)cc1 the results were DENV2 CPE inactive, SIRT5 inh 18.6, S100A4 inh HTS inactive and PGC1a acetyl inh inactive.
For CC(C)(C)OC(=O)NCCOCCOCCNc1ncnc2ccc(Br)cc12 the results were DENV2 CPE 20, SIRT5 inh inactive, S100A4 inh HTS inactive and PGC1a acetyl inh inactive.
Screening CCC(=O)N1[C@H](CN(C)C(C)=O)[C@@H](c2ccc(-c3cccc(F)c3)cc2)[C@@H]1CO returned DENV2 CPE inactive, C2C12 statin inactive and PGC1a acetyl inh inactive.
Screening CCCC(=O)Nc1ccc2c(c1)C(=O)N(C)C[C@@H](OC)[C@H](C)CN(C(=O)CC1CC1)[C@H](C)CO2 returned DENV2 CPE inactive, C2C12 statin inactive, S100A4 inh HTS inactive and PGC1a acetyl inh inactive.
For C[C@H](CO)N1C[C@H](C)[C@@H](CN(C)C(=O)CN2CCOCC2)Oc2ncc(C3=CCCC3)cc2C1=O the results were DENV2 CPE inactive, SIRT5 inh inactive, C2C12 statin inactive, S100A4 inh HTS inactive and PGC1a acetyl inh inactive.
For CO[C@@H]1CN(C)C(=O)c2cc(NC(=O)c3ccc(Oc4ccccc4)cc3)ccc2OC[C@H](C)NC[C@H]1C the results were DENV2 CPE inactive, SIRT5 inh 100.0, C2C12 statin inactive, S100A4 inh HTS inactive and PGC1a acetyl inh inactive.
CC(=O)c1ccc2c3c(cc(C)c2c1)CCCC3 was read as DENV2 CPE 25, C2C12 statin inactive, S100A4 inh HTS inactive and PGC1a acetyl inh inactive.
`COCC#Cc1cnc2c(c1)C(=O)N([C@H](C)CO)C[C@@H](C)[C@H](CN(C)C(=O)C1CCCCC1)O2` gave DENV2 CPE inactive, SIRT5 inh inactive, C2C12 statin inactive, S100A4 inh HTS inactive and PGC1a acetyl inh inactive.
For O=C(C[C@H]1CC[C@H](NC(=O)C2CCC2)[C@H](CO)O1)NCc1ccccc1Cl the results were DENV2 CPE inactive, SIRT5 inh 25, C2C12 statin inactive, S100A4 inh HTS inactive and PGC1a acetyl inh inactive.
O=C(c1ccccc1F)N1CC[C@H]2[C@H](CO)Nc3ccc(-c4cccc(F)c4)cc3[C@H]21 was read as DENV2 CPE inactive, SIRT5 inh inactive, C2C12 statin inactive and PGC1a acetyl inh inactive.
`COc1ccc2oc(=O)cc(CN3CCN(Cc4ccc(OC)c(OC)c4OC)CC3)c2c1` gave DENV2 CPE inactive, SIRT5 inh inactive, C2C12 statin 123, S100A4 inh HTS inactive and PGC1a acetyl inh inactive.
Screening COc1ccc2c3c([nH]c2c1)[C@@H](CO)N(C(=O)c1ccccn1)CC31CN(C(=O)C2CCCC2)C1 returned DENV2 CPE 24.4, SIRT5 inh inactive and S100A4 inh HTS inactive.
For C[C@@H]1CCCCO[C@H](CN(C)C(=O)Nc2ccccc2)[C@H](C)CN([C@H](C)CO)C(=O)c2cc(NC(=O)c3ccncc3)ccc2O1 the results were DENV2 CPE inconclusive, SIRT5 inh inactive, S100A4 inh HTS inactive and PGC1a acetyl inh inactive.
For Cn1c(=O)c2c(nc(CCc3ccccc3)n2C)n(C)c1=O the results were DENV2 CPE inactive, C2C12 statin inactive, S100A4 inh HTS inactive and PGC1a acetyl inh inactive.
`CCNC(=O)[C@H]1[C@H](CO)[C@H]2Cn3c(ccc(-c4ccncc4)c3=O)[C@@H]1N2CC1CC1` gave DENV2 CPE inactive, SIRT5 inh inactive, C2C12 statin inactive and S100A4 inh HTS inactive.
Screening COCCc1nnc(NC(=O)Cc2ccccc2)s1 returned C2C12 statin 89 and PGC1a acetyl inh inactive.
For NC(c1csc(Nc2cc(NCc3ccco3)ncn2)n1)c1ccccc1Cl (centres undefined) the results were DENV2 CPE 69, SIRT5 inh inactive, C2C12 statin inactive, S100A4 inh HTS inactive and PGC1a acetyl inh inactive.
